≈ marks a conversion by molar mass, not a printed value. Calls of active or inactive are those of the source. The calls are words filed in the database; no cut-off is given here.
Key:
[1] = Inhibition of Bacillus subtilis DNA polymerase 3E
In short: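 Recombinant B. subtilis pol IIIE. Serial compound dilutions in DMSO; 30 mM Tris pH 7.5, 10 mM Mg acetate, 4 mM DTT, 20% glycerol, 25 µM each dATP/dCTP/dGTP, 10 µM [3H]dTTP, 0.4 mg/ml activated calf thymus DNA; 0.025 to 0.06 U enzyme, 10 min at 30°C. TCA-precipitated, filter-collected label counted by scintillation.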

[2] = Inhibition of calf thymus DNA polymerase alpha; set-up: species or system Bos taurus
In short: (§1)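 Calf thymus pol alpha or human pol gamma, 0.025 to 0.06 U, added to compound dilutions in reaction mixture; 25 min at 37°C; stopped with ice-cold 10% TCA/10 mM pyrophosphate; precipitated [3H]DNA collected on filters and counted. Ki values for dGTP-competitive inhibitors obtained by truncated assay lacking dGTP.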

[3] = target: T1, DNA polymerase subunit gamma-1 (Homo sapiens, UniProt P54098); assay: Inhibition of human DNA polymerase gamma; in short: as §1
T1 sequence (P54098 whole entry): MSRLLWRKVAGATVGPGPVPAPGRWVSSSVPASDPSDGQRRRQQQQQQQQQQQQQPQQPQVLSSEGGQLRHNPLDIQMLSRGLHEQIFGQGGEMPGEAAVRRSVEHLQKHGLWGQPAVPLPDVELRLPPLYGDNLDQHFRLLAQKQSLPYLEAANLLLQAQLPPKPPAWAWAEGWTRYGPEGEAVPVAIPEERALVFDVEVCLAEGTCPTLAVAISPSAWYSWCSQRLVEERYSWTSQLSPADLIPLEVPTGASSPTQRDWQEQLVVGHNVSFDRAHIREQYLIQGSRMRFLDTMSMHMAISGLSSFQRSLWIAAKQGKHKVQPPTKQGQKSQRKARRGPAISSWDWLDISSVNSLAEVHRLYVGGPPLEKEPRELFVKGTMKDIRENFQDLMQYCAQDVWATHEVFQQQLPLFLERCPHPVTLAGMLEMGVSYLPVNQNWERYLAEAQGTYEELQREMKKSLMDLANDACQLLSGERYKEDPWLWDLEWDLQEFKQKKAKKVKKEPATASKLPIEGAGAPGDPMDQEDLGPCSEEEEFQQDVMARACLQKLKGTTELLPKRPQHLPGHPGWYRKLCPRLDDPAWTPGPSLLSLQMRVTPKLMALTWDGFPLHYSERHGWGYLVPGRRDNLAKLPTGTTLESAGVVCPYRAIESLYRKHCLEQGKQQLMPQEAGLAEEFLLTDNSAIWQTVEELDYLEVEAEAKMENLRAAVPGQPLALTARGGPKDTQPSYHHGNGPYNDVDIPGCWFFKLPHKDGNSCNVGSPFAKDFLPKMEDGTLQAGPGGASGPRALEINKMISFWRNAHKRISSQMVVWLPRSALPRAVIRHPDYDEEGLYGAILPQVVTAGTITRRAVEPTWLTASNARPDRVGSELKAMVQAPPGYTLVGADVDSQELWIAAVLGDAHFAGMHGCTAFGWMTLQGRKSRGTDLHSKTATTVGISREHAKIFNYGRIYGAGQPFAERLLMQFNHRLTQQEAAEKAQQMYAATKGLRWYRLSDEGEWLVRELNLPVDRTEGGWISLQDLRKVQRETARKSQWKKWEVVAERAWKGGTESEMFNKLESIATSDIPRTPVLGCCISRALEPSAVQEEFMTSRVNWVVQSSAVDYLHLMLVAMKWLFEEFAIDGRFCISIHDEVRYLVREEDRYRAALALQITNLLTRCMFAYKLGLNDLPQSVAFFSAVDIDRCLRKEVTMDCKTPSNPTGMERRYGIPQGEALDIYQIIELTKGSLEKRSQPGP

[4] = Inhibition of Bacillus subtilis topoisomerase 4
[5] = Inhibition of Bacillus subtilis gyrase
Bacillus subtilis [6] = assay: Antibacterial activity against Bacillus subtilis BD54; type: functional
Bacillus thuringiensis [7] = assay: Antibacterial activity against Bacillus thuringiensis 33679; type: functional
Bacillus cereus [8] = assay: Antibacterial activity against Bacillus cereus 4342; type: functional
Bacillus cereus [9] = assay: Antibacterial activity against Bacillus cereus 6464; type: functional
Staphylococcus aureus [10] = assay: Antibacterial activity against Staphylococcus aureus Smith 13709; type: functional
In short: (§2)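 Broth microdilution per CLSI with modified incubation. Log-phase cultures in cation-adjusted Mueller-Hinton broth, seeded at 1 x 10^5 CFU/ml. Compounds from DMSO stocks, 1% DMSO final. Incubated 37°C, 16 to 20 h, shaken. Growth read as OD600. MIC is the lowest concentration with no apparent growth. Run in quadruplicate; highest value reported.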

Bacillus thuringiensis [11] = assay: Antibacterial activity against Bacillus thuringiensis 10792; type: functional
Bacillus anthracis = assay: Antibacterial activity against Bacillus anthracis Sterne; type: functional
Staphylococcus aureus [12] = assay: Antibacterial activity against Staphylococcus aureus 25923; type: functional; in short: as §2
Staphylococcus aureus [13] = assay: Antibacterial activity against Staphylococcus aureus 1081; type: functional; in short: as §2
Staphylococcus aureus [14] = assay: Antibacterial activity against methicillin-resistant Staphylococcus aureus 1094; type: functional; in short: as §2
Staphylococcus aureus [15] = assay: Antibacterial activity against methicillin-resistant Staphylococcus aureus B42876; type: functional; in short: as §2
Staphylococcus aureus [16] = assay: Antibacterial activity against methicillin-resistant Staphylococcus aureus 1123; type: functional; in short: as §2
Staphylococcus aureus [17] = assay: Antibacterial activity against methicillin-resistant Staphylococcus aureus 1132; type: functional; in short: as §2
Staphylococcus aureus [18] = assay: Antibacterial activity against mupirocin-sensitive Staphylococcus aureus 2529; type: functional
Staphylococcus aureus [19] = assay: Antibacterial activity against mupirocin-resistant Staphylococcus aureus 777; type: functional; in short: as §2
Enterococcus faecalis [20] = assay: Antibacterial activity against Enterococcus faecalis 29212; type: functional; in short: as §2
Enterococcus faecalis [21] = assay: Antibacterial activity against vancomycin-resistant Enterococcus faecalis 700802; type: functional; in short: as §2
Enterococcus faecalis [22] = assay: Antibacterial activity against vancomycin-resistant Enterococcus faecalis 51575; type: functional; in short: as §2
Enterococcus faecalis [23] = assay: Antibacterial activity against vancomycin-resistant Enterococcus faecalis 51299; type: functional; in short: as §2
Enterococcus faecium [24] = assay: Antibacterial activity against Enterococcus faecium 19434; type: functional; in short: as §2
Enterococcus faecium [25] = assay: Antibacterial activity against vancomycin-resistant Enterococcus faecium B42762; type: functional; in short: as §2
Enterococcus faecium [26] = assay: Antibacterial activity against vancomycin-resistant Enterococcus faecium 1644; type: functional; in short: as §2
Enterococcus faecium [27] = assay: Antibacterial activity against vancomycin and linezolid-resistant Enterococcus faecium F118; type: functional; in short: as §2
Streptococcus pneumoniae [28] = assay: Antibacterial activity against Streptococcus pneumoniae 49619; type: functional
In short: (§3)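 Streptococci tested by CLSI broth microdilution in Mueller-Hinton broth with 5% defibrinated horse blood, log-phase inoculum at 1 x 10^5 CFU/ml. Incubated 37°C with shaking, 16 to 20 h, in 5% humidified CO2. Compounds at 1% DMSO final. MIC is the lowest concentration without growth by OD600. Quadruplicate; highest MIC reported.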

Streptococcus pneumoniae [29] = assay: Antibacterial activity against penicillin-resistant Streptococcus pneumoniae 700670; type: functional; in short: as §3
Streptococcus pneumoniae [30] = assay: Antibacterial activity against penicillin-resistant Streptococcus pneumoniae 700674; type: functional; in short: as §3
Streptococcus pneumoniae [31] = assay: Antibacterial activity against penicillin-resistant Streptococcus pneumoniae 700671; type: functional; in short: as §3
Streptococcus pneumoniae [32] = assay: Antibacterial activity against penicillin-resistant Streptococcus pneumoniae 700673; type: functional; in short: as §3
Streptococcus pneumoniae [33] = assay: Antibacterial activity against penicillin-resistant Streptococcus pneumoniae 700677; type: functional; in short: as §3
Streptococcus pyogenes = assay: Antibacterial activity against Streptococcus pyogenes 12344; type: functional
Escherichia coli [34] = assay: Antibacterial activity against Escherichia coli J53; type: functional
Escherichia coli [35] = assay: Antibacterial activity against ciprofloxacin-resistant Escherichia coli XL1-Blue; type: functional; in short: as §2
Klebsiella pneumoniae = assay: Antibacterial activity against Klebsiella pneumoniae 5657; type: functional
[36] = tested on: Stenotrophomonas maltophilia; assay: Antibacterial activity against Stenotrophomonas maltophilia 13637; type: functional
Pseudomonas aeruginosa = assay: Antibacterial activity against Pseudomonas aeruginosa 27853; type: functional
Bacillus subtilis [37] = assay: Inhibition of DNA synthesis in Bacillus subtilis BD54; type: functional, organism-based
In short: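 B. subtilis BD54 grown to log phase in C plus 50 medium; compound in DMSO added with [8-3H]adenine at time zero, at 5x or 1x MIC; samples over time. DNA = alkali-insensitive TCA-insoluble label; RNA = total TCA-insoluble minus DNA. Effect judged against diluent-control incorporation.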

Staphylococcus aureus [38] = assay: Antibacterial activity against HB-EMAU-resistant Staphylococcus aureus Smith; type: functional; in short: as §2
Staphylococcus aureus [39] = assay: Antibacterial activity against ciprofloxacin-resistant Staphylococcus aureus Smith; type: functional; in short: as §2
Staphylococcus aureus [40] = assay: Antibacterial activity against HB-EMAU-resistant and ciprofloxacin-resistant Staphylococcus aureus Smith; type: functional; in short: as §2
[41] = Cytotoxicity against human MRC5 cells; type: cell-based
In short: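 MRC-5 human diploid fibroblasts, 4 x 10^3 cells per well, exposed to compound from DMSO stock (final 1%) in minimal essential medium with 10% fetal calf serum for 72 h at 37°C beside a DMSO-only control.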

Staphylococcus aureus [42] = assay: Antibacterial activity against Staphylococcus aureus Smith in presence of 10% FCS; type: functional
[43] = Therapeutic index, CC50 for MRC5 cells/MIC for Staphylococcus aureus Smith; type: cell-based; settings: human

CCc1cc(Nc2cc(=O)n(CCCCN3CCN(c4c(F)cc5c(=O)c(C(=O)O)cn(C6CC6)c5c4F)CC3C)c(=O)[nH]2)ccc1C (configuration not stated)
Ki [1]: > 482 µM | Ki [2]: > 482 µM | Ki [3]: 684 µM | IC50 [4]: 43.6 µM | IC50 [5]: 31 µM | MIC (Bacillus subtilis [6]): 0.156 µg/mL (≈ 0.235 µM) | MIC (Bacillus thuringiensis [7]): 0.156 µg/mL (≈ 0.235 µM) | MIC (Bacillus cereus [8]): 0.156 µg/mL (≈ 0.235 µM) | MIC (Bacillus cereus [9]): 0.156 µg/mL (≈ 0.235 µM) | MIC (Staphylococcus aureus [10]): 0.313 µg/mL (≈ 0.472 µM) | MIC (Bacillus thuringiensis [11]): 0.156 µg/mL (≈ 0.235 µM) | MIC (Bacillus anthracis): 0.156 µg/mL (≈ 0.235 µM) | MIC (Staphylococcus aureus [12]): 0.625 µg/mL (≈ 0.943 µM) | MIC (Staphylococcus aureus [13]): 0.625 µg/mL (≈ 0.943 µM) | MIC (Staphylococcus aureus [14]): 1.25 µg/mL (≈ 1.89 µM) | MIC (Staphylococcus aureus [15]): 2.5 µg/mL (≈ 3.77 µM) | MIC (Staphylococcus aureus [16]): 1.25 µg/mL (≈ 1.89 µM) | MIC (Staphylococcus aureus [17]): 0.625 µg/mL (≈ 0.943 µM) | MIC (Staphylococcus aureus [18]): 5 µg/mL (≈ 7.54 µM) | MIC (Staphylococcus aureus [19]): 2.5 µg/mL (≈ 3.77 µM) | MIC (Enterococcus faecalis [20]): 1.25 µg/mL (≈ 1.89 µM) | MIC (Enterococcus faecalis [21]): 1.25 µg/mL (≈ 1.89 µM) | MIC (Enterococcus faecalis [22]): 1.25 µg/mL (≈ 1.89 µM) | MIC (Enterococcus faecalis [23]): 1.25 µg/mL (≈ 1.89 µM) | MIC (Enterococcus faecium [24]): 2.5 µg/mL (≈ 3.77 µM) | MIC (Enterococcus faecium [25]): 1.25 µg/mL (≈ 1.89 µM) | MIC (Enterococcus faecium [26]): 1.25 µg/mL (≈ 1.89 µM) | MIC (Enterococcus faecium [27]): 1.25 µg/mL (≈ 1.89 µM) | MIC (Streptococcus pneumoniae [28]): 0.625 µg/mL (≈ 0.943 µM) | MIC (Streptococcus pneumoniae [29]): 0.625 µg/mL (≈ 0.943 µM) | MIC (Streptococcus pneumoniae [30]): 0.625 µg/mL (≈ 0.943 µM) | MIC (Streptococcus pneumoniae [31]): 0.313 µg/mL (≈ 0.472 µM) | MIC (Streptococcus pneumoniae [32]): 0.313 µg/mL (≈ 0.472 µM) | MIC (Streptococcus pneumoniae [33]): 0.313 µg/mL (≈ 0.472 µM) | MIC (Streptococcus pyogenes): 0.313 µg/mL (≈ 0.472 µM) | MIC (Escherichia coli [34]): 2.5 µg/mL (≈ 3.77 µM) | MIC (Escherichia coli [35]): 1.25 µg/mL (≈ 1.89 µM) | MIC (Klebsiella pneumoniae): 20 µg/mL (≈ 30.2 µM) | MIC [36]: 10 µg/mL (≈ 15.1 µM) | MIC (Pseudomonas aeruginosa): > 80 µg/mL | Activity (Bacillus subtilis [37]): Active | MIC (Staphylococcus aureus [38]): 0.625 µg/mL (≈ 0.943 µM) | MIC (Staphylococcus aureus [39]): 1.25 µg/mL (≈ 1.89 µM) | MIC (Staphylococcus aureus [40]): 20 µg/mL (≈ 30.2 µM) | CC50 [41]: > 80 µg/mL | MIC (Staphylococcus aureus [42]): 0.625 µg/mL | selectivity ratio [43]: > 128

Source: ChEMBL document CHEMBL1142158, “Antibacterial activity and mechanism of action of a novel anilinouracil-fluoroquinolone hybrid compound” (Antimicrob Agents Chemother, 2007)
